From ChEMBL document CHEMBL1764963, “In vitro and QSAR studies of cucurbitacins on HepG2 and HSC-T6 liver cell lines” (Bioorg Med Chem, 2011)
Calls of active or inactive are those of the source. The calls are words filed in the database; no cut-off is given here.

What was measured:
HepG2 [1] = test: Hepatoprotective activity in human HepG2 cells assessed as inhibition of CCl4-induced toxicity at 12.5% IC50 after 24 hrs by MTT assay; assay type: functional, cell-based
How it was run: (§1)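 HepG2 cells grown 10 days in EMEM with 10% FBS, then seeded 24 h at 30,000 cells/ml in 2% FBS. Test agent added together with CCl4 (4.5 x 10^-3 M) for 24 h. Silybin was tested at 1–200 uM. Cucurbitacins were tested at 0.5 and […] their IC50, then at 0.13 and 0.06. MTT read at 570 nm. % protection calculated against CCl4-only and media-only controls. Three experiments, ≥3 replicates each.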

HepG2 [2] = test: Hepatoprotective activity in human HepG2 cells assessed as inhibition of CCl4-induced toxicity at 6.25% IC50 after 24 hrs by MTT assay; assay type: functional, cell-based; how it was run: as §1
HeLa = test: Cytotoxicity against human HeLa cells after 24 hrs by MTT assay; assay type: functional, cell-based
[3] = Cytotoxicity against rat HSC-T6 cell after 24 hrs by MTT assay; assay type: cell-based; conditions: for IC50: Rattus norvegicus, HSC-T6, 24 h
[4] = Antiproliferative activity against serum-stimulated rat HSC-T6 cells after 24 hrs by MTT assay; assay type: functional, cell-based; conditions: HSC-T6, 24 h
HepG2 [5] = test: Hepatoprotective activity in human HepG2 cells assessed as protection against cell damage after 24 hrs by MTT assay; assay type: functional
HepG2 [6] = test: Hepatoprotective activity in human HepG2 cells assessed as inhibition of CCl4-induced toxicity after 24 hrs by MTT assay; assay type: functional, cell-based; set-up: Activity: scale not given: the % may be the effect or the level left; conditions: for EC50: Homo sapiens, HepG2, 24 h
HepG2 [7] = test: (§2) Cytotoxicity against human HepG2 cells after 24 hrs assessed as inhibition of cell viability by MTT assay; assay type: cell-based; conditions: for IC50: Homo sapiens, HepG2, 24 h
[8] = Ratio of IC50 to EC50 for antiproliferative activity in rat HSC-T6 cells; assay type: functional
HepG2 [9] = test: Ratio of IC50 to EC50 for hepatoprotective activity in human HepG2 cells; assay type: functional
HepG2 [10] = test: Ratio of IC50 for human HepG2 cells to IC50 for human HeLa cells
How it was run: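 Both lines (HepG2 grown 10 days, HeLa 7 days, in EMEM/10% FBS) seeded 24 h in 2% FBS at 30,000 and 15,000 cells/ml. Five-fold serial dilutions over 5 wells for 24 h. Viability by MTT at 570 nm versus cell-free and untreated controls. IC50 derived from log IC50. Ratio taken of the two IC50 values.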

[11] = test system: Radical scavenging activity; test: Antioxidant activity assessed as DPPH radical scavenging activity at 64 uM after 10 mins; assay type: functional
[12] = Inhibition of hyaluronidase activity at 71.68 mM
[13] = as §2; assay type: cell-based; conditions: human, HepG2 cells; read-out: INH
HepG2 [14] = test: Hepatoprotective activity in human HepG2 cells assessed as inhibition of CCl4-induced toxicity at 100 uM after 24 hrs by MTT assay; assay type: functional, cell-based; how it was run: as §1
HSC-T6 = test: Cytotoxicity against rat HSC-T6 cell up to 300 uM after 24 hrs by MTT assay; assay type: functional, cell-based
How it was run: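 HSC-T6 rat stellate cells grown 4-5 days in EMEM/10% FBS, then seeded 24 h at 100,000 cells/ml in 2% FBS. Medium replaced with compound in fresh 10% FBS medium, two-fold dilutions across seven wells, for 24 h. Viability by MTT (570 nm) relative to cell-free and untreated controls. Three experiments, ≥3 replicates each.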

[15] = Antioxidant activity assessed as inhibition of free radical production at 0.58 mM within 6 mins by ABTS+ decolorization assay; assay type: functional

| Compound | IC50 (HeLa) [nM] | IC50 [3] [µM] | EC50 [4] [nM] | Activity (HepG2 [5]) [%] | EC50 (HepG2 [6]) [µM] | IC50 (HepG2 [7]) [µM] | Ratio IC50/EC50 [8] | Ratio IC50/EC50 (HepG2 [9]) | also measured |
| --- | --- | --- | --- | --- | --- | --- | --- | --- | --- |
| CCCOC1=C[C@@H]2C(=CC[C@@H]3[C@@]2(C)C(=O)C[C@]2(C)[C@@H]([C@@](C)(O)C(=O)/C=C/C(C)(C)OC(C)=O)[C@H](O)C[C@@]32C)C(C)(C)C1=O | 1400 | 2.75 | 340 | 40 | – | – | – | – | inhibition (HepG2 [1]): inactive; inhibition (HepG2 [2]): inactive |
| COC1=C[C@@H]2C(=CC[C@@H]3[C@@]2(C)C(=O)C[C@]2(C)[C@@H]([C@@](C)(O)C(=O)CCC(C)(C)O)[C@H](O)C[C@@]32C)C(C)(C)C1=O | – | 6.7 | 180 | 40 | 5 | – | – | – | inhibition (INH) (HepG2 [6]): 74% |
| CCCOC1=C[C@@H]2C(=CC[C@@H]3[C@@]2(C)C(=O)C[C@]2(C)[C@@H]([C@@](C)(O)C(=O)/C=C/C(C)(C)O)[C@H](O)C[C@@]32C)C(C)(C)C1=O | – | 2.47 | 330 | 40 | – | 5 | 8 | – | Activity (HepG2 [6]): <50% |
| COC1=C[C@@H]2C(=CC[C@@H]3[C@@]2(C)C(=O)C[C@]2(C)[C@@H]([C@@](C)(O)C(=O)/C=C/C(C)(C)OC(C)=O)[C@H](O)C[C@@]32C)C(C)(C)C1=O | – | 2.83 | 80 | 40 | 2.4 | 12 | 35 | 5 | – |
| CC(=O)OC(C)(C)/C=C/C(=O)[C@](C)(O)[C@H]1[C@H](O)C[C@@]2(C)[C@@H]3CC=C4[C@H](C[C@H](O)C(=O)C4(C)C)[C@]3(C)C(=O)C[C@]12C [CUCURBITACIN B] | 800 | 4.42 | 20 | 40 | 10.5 | 27.7 | 205 | 3 | Ratio IC50 (HepG2 [10]): 37 |
| CC(=O)OC(C)(C)/C=C/C(=O)[C@](C)(O)[C@H]1[C@H](O)C[C@@]2(C)[C@@H]3CC=C4[C@@H](C=C(O)C(=O)C4(C)C)[C@]3(C)C(=O)C[C@]12C [CUCURBITACIN E] | 100 | – | 40 | 40 | 3.2 | 15.2 | – | – | inhibition (INH) (HepG2 [6]): 74% |
| O=C1O[C@H]([C@@H](O)CO)C(O)=C1O | – | – | – | – | – | – | – | – | inhibition [11]: 50% |
| CC(=O)OC(C)(C)/C=C/C(=O)[C@](C)(O)[C@H]1[C@H](O)C[C@@]2(C)[C@@H]3CC=C4[C@@H](C=C(O[C@@H]5O[C@H](CO)[C@@H](O)[C@H](O)[C@H]5O)C(=O)C4(C)C)[C@]3(C)C(=O)C[C@]12C | 37000 | 102 | 3280 | 40 | 45.3 | 227 | 31 | 5 | Ratio IC50 (HepG2 [10]): 6 |
| CCCCC1C(=O)N(c2ccccc2)N(c2ccccc2)C1=O | – | – | – | – | – | – | – | – | inhibition [12]: 50% |
| ClC(Cl)(Cl)Cl [CARBON TETRACHLORIDE] | – | – | – | – | – | – | – | – | cytotoxicity at 24 h [13]: 50% |
| CC(C)(O)/C=C/C(=O)[C@](C)(O)[C@H]1[C@H](O)C[C@@]2(C)[C@@H]3CC=C4[C@@H](C[C@H](O)C(=O)C4(C)C)[C@]3(C)C(=O)C[C@]12C [CUCURBITACIN D] | 700 | 26 | 70 | 40 | 9 | 77.3 | 379 | 9 | inhibition (INH) (HepG2 [6]): 74%; Ratio IC50 (HepG2 [10]): 107 |
| CC(C)(O)/C=C/C(=O)[C@](C)(O)[C@H]1[C@H](O)C[C@@]2(C)[C@@H]3CC=C4[C@@H](CC(=O)[C@@H](O)C4(C)C)[C@]3(C)C(=O)C[C@]12C | – | 8.7 | 60 | 40 | 13.8 | 80.3 | 137 | 6 | inhibition (INH) (HepG2 [6]): 74% |
| COc1cc(C2Oc3cc([C@H]4Oc5cc(O)cc(O)c5C(=O)[C@@H]4O)ccc3OC2CO)ccc1O (some centres not stated) [SILIBININ] | – | – | 18800 | 40 | 45 | – | – | – | inhibition (HepG2 [14]): Active; Activity (HepG2 [7]; human, hepg2, 24 h): Non-toxic; Activity ([3]; rat, hsc-t6, 24 h): Non-toxic; Activity (HSC-T6): Not toxic |
| CC(=O)OC(C)(C)/C=C/C(=O)[C@](C)(O)[C@H]1[C@H](O)C[C@@]2(C)[C@@H]3CC=C4[C@@H](C=C(OC(C)C)C(=O)C4(C)C)[C@]3(C)C(=O)C[C@]12C | – | 2.5 | 320 | 40 | – | 4.27 | 8 | – | – |
| CC(C)(O)/C=C/C(=O)[C@](C)(O)[C@H]1[C@H](O)C[C@@]2(C)[C@@H]3CC=C4[C@@H](C=C(O[C@@H]5O[C@H](CO)[C@@H](O)[C@H](O)[C@H]5O)C(=O)C4(C)C)[C@]3(C)C(=O)C[C@]12C | – | 256 | 4150 | 40 | 195 | 390 | 62 | 2 | – |
| CCOC1=C[C@@H]2C(=CC[C@@H]3[C@@]2(C)C(=O)C[C@]2(C)[C@@H]([C@@](C)(O)C(=O)/C=C/C(C)(C)OC(C)=O)[C@H](O)C[C@@]32C)C(C)(C)C1=O | 1100 | 3.5 | 270 | 40 | – | 5.1 | 13 | – | Activity (HepG2 [6]): <50%; Ratio IC50 (HepG2 [10]): 5 |
| CC(C)OC1=C[C@@H]2C(=CC[C@@H]3[C@@]2(C)C(=O)C[C@]2(C)[C@@H]([C@@](C)(O)C(=O)/C=C/C(C)(C)O)[C@H](O)C[C@@]32C)C(C)(C)C1=O | – | 2.53 | 250 | 40 | – | 7.33 | 10 | – | Activity (HepG2 [6]): <50% |
| COC1=C[C@@H]2C(=CC[C@@H]3[C@@]2(C)C(=O)C[C@]2(C)[C@@H]([C@@](C)(O)C(=O)/C=C/C(C)(C)O)[C@H](O)C[C@@]32C)C(C)(C)C1=O | – | 6.37 | 110 | 40 | 5.25 | 15 | 60 | 3 | inhibition (INH) (HepG2 [6]): 74% |
| CC(C)(O)/C=C/C(=O)[C@](C)(O)[C@H]1[C@H](O)C[C@@]2(C)[C@@H]3CC=C4[C@@H](C=C(O)C(=O)C4(C)C)[C@]3(C)C(=O)C[C@]12C [CUCURBITACIN I] | – | 3.6 | 20 | 40 | 3.16 | 15.8 | 150 | 5 | inhibition (INH) (HepG2 [6]): 74% |
| CCOC1=C[C@@H]2C(=CC[C@@H]3[C@@]2(C)C(=O)C[C@]2(C)[C@@H]([C@@](C)(O)C(=O)/C=C/C(C)(C)O)[C@H](O)C[C@@]32C)C(C)(C)C1=O | – | 3.53 | 340 | 40 | – | – | – | – | Activity (HepG2 [6]): <50% |
| Cc1c(C)c2c(c(C)c1O)CCC(C)(C(=O)O)O2 (configuration not stated) | – | – | – | – | – | – | – | – | inhibition [15]: 50% |
| COC1=C[C@@H]2C(=CC[C@@H]3[C@@]2(C)C(=O)C[C@]2(C)[C@@H]([C@@](C)(O)C(=O)/C=C/C(C)(C)OC(C)=O)[C@H](OC(C)=O)C[C@@]32C)C(C)(C)C1=O | 3200 | 11.5 | 910 | 40 | 5.2 | 26 | 13 | 5 | Ratio IC50 (HepG2 [10]): 8 |
